GPR7 antagonist = blocks human GPR7 receptor signaling | GPR7-expressing cells, fluorescence antagonist assay | inhibition, % at 4.4 µM | 290,000 compounds, 1.1% hits; in the data active means inhibition above about 16%, passing the limit was not always enough;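 further: cells stimulated with the agonist NPW; 0% = agonist with vehicle and 100% = vehicle without agonist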
Target sequence (P48145 whole entry, looked up): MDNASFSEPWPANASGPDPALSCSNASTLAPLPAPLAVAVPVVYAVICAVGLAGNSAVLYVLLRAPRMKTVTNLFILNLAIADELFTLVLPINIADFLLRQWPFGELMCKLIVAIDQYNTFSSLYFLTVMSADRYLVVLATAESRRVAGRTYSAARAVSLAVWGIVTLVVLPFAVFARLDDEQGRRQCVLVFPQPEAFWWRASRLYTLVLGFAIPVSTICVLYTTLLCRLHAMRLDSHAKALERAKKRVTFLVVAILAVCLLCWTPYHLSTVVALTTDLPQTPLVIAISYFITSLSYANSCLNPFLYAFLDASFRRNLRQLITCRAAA
OX1R antag-1 = blocks the human orexin 1 receptor; O43613; CHO/OX1R cells, Fluo-8 calcium fluorescence, orexin A; inhibition, % at 5 µM; 330,000 compounds, 0.43% hits; AID 434989;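 active means inhibition above its plate's threshold, mean inhibition of all tested compounds on the plate plus 3 SD, cut at about 37% in these data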;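 further: 0% = orexin A challenge wells and 100% = SB-334867-A antagonist wells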
Target sequence (O43613 whole entry, looked up): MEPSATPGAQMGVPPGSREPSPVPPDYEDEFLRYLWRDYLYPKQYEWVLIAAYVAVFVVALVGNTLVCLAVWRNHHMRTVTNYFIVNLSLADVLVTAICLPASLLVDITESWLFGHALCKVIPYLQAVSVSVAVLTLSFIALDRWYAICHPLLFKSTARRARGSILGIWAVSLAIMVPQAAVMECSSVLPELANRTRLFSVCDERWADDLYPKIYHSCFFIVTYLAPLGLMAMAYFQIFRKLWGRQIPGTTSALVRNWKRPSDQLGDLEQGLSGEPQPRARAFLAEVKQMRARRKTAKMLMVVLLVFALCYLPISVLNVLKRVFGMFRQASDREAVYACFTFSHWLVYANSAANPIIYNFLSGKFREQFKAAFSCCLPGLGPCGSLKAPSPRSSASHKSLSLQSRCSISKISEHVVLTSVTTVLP
CHO parental Ca = counter-screen: ATP calcium response change in parental CHO cells; parental CHO-K1, ATP-induced calcium, Fluo-8 fluorescence; inhibition, % at 5.6 µM; 330,000 compounds, 0.63% hits; AID 463079;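 active means inhibition above that plate's mean sample inhibition plus 3 SD, cut at about 26% in these data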;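 further: 0% = ATP-challenged DMSO wells and 100% = DMSO wells without ATP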
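Measured by: calcium-sensitive Fluo-8 fluorescence / Test system: CHO parental line / Controls: ATP-challenged DMSO wells low, unchallenged DMSO wells high / Measure: % inhibition / Compound: single nominal dose of 5.6 µM per compound / Replicates: single well per compound, no replicates / Reagent: ATP as calcium-mobilizing challenge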
TAAR1 agonist = human TAAR1 agonism | Q96RJ0 | 360,000 compounds, 0.99% hits | CHO RD-HGA16 TAAR1, Fluo-8 calcium fluorescence; vehicle wells 0%, saturating PEA agonist 100% | activation, % at 3 µM;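 active means activation above the mean activation of all test compounds in the run plus 3 SD, cut at about 38% in these data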
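Signal – calcium-sensitive Fluo-8 signal, excitation 470-495, emission 515-575 nm · System – RD-HGA16 (CHO) cells co-expressing Gα16 and hTAAR1 · Incubation – 17-24 h seeding, 75 min 37 °C dye, 30 min RT · Compound dosing – 3 µM single concentration · Repeats – no replicates (n 1)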
OX1R antag-2 = antagonists of human orexin 1 receptor (OX1R) | AID 485270 | 330,000 compounds, 1.8% hits | inhibition, % at 6.6 µM | O43613 | OX1R-expressing cells, FRET antagonist read-out; in the data active means inhibition mostly above about 38%, no sharp cut-off; inactive means mostly below about 40%;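 further: 0% = agonist challenge alone and 100% = reference antagonist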
TAAR1 antag = antagonists of human TAAR1; Q96RJ0; CHO RD-HGA16 TAAR1, Fluo-8 calcium fluorescence, antagonist; inhibition, % at 3 µM; 360,000 compounds, 1.5% hits; AID 624466;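 active means inhibition above a per-plate cutoff, the mean inhibition of test compounds on that plate plus 3 SD, cut at about 49% in these data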;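 further: 0% = DMSO plus EC80 beta-PEA response and 100% = DMSO alone without agonist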
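Test system: RD-HGA16 CHO cells with stable hTAAR1 and Gα16 / Probe or stimulus: EC80 β-phenethylamine stimulus / Times: seeding 17-24 h prior, 75-min 37 °C, 30-min RT dye loading / Detection: Fluo-8 calcium-sensitive fluorescence / Read-out basis: % inhibition scaled between DMSO and EC80 PEA controls / Repeats: singlicate, one well per test compound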
* = called active by the depositor; . = no result given. The list is not random: actives were taken first. Their share in the collection is about 4.6%.

SMILES	GPR7 antagonist	OX1R antag-1	CHO parental Ca	TAAR1 agonist	OX1R antag-2	TAAR1 antag
COc1ccc(-c2nc3cc(C)ccn3c2NC(=O)c2ccccc2OC)cc1	-13.5	-24.6	-31.0	10.3	2.5	37.4
CCCCCCCCN1C(=O)[C@@H](CC(=O)N2CCOCC2)C[C@@]2(C(=O)OC)C1=C[C@H](C1CCCC1)O[C@@H]2C	.	.	.	-2.4	.	-44.1
Cc1ccc(CCNC(=O)c2nc(CS(=O)(=O)c3ccc(Cl)cc3)no2)cc1	0.9	-3.5	0.3	4.8	12.1	57.0*
O=c1c2cc(Br)ccc2nc(-c2cccc(C(F)(F)F)c2)n1O	-6.0	19.8	28.3	46.2*	39.0	-9.3
O=C(N=Nc1c(O)[nH]c2ccccc12)c1ccc(CN2CCOCC2)cc1	-11.4	3.0	-2.7	2.1	63.4*	4.8
COc1ccc(NC(=O)c2cc(-c3ccccc3OC)on2)cc1	9.6	-0.6	-18.2	7.5	45.4*	18.2
Cc1ccc(CNC(=O)c2cc3c(C)nc4ccccc4c3o2)cc1	-13.9	-21.6	23.6	0.1	56.8*	28.0
CCCCNc1c(-c2cccc(-c3ccc(OC)cc3)c2)nc2ccc(C)cn12	.	46.5*	73.8*	11.6	52.3	81.2*
COc1cccc(-n2nnnc2S(C)(=O)=O)c1	28.0*	-1.2	18.9	.	10.2	.
CCn1c(SCC(=O)Nc2cccc(OC)c2)nc2ccccc2c1=O	-5.3	.	.	9.7	.	4.7
CCCCCCNC(=O)C(C#N)c1nc2ccccc2nc1N1CCCC1 (stereo unspecified)	-11.9	-10.5	21.5	4.0	23.5	51.0*
Cc1nc2ccc(NC(=O)c3ccc(Cl)s3)cc2s1	-0.1	7.6	32.9*	2.0	47.9*	-17.8
COc1cccc2c3c(c(C)nc12)CCN3c1ccccc1	0.8	-11.0	8.0	8.3	63.8*	-19.6
OC[C@@H]1CN(CCN2CCOCC2)C[C@H](n2cnc3c(N4CCCC4)ncnc32)O1	.	.	.	0.9	.	-17.8
C[C@@H]1CN([C@H](C)CO)S(=O)(=O)c2ccc(Br)cc2O[C@H]1CN(C)CC1CCOCC1	.	.	.	-0.4	.	-3.3
CC(C)(C)Cc1c(-c2ccco2)nc2ccc(Cl)cn12	.	.	.	-0.2	.	-20.1
Cc1cccc(C)c1NC(=O)CN1CCN(c2ccc(C(F)(F)F)cn2)CC1	.	.	.	5.7	.	-4.8
CCCCn1c(N)c(N(CCC(C)C)C(=O)c2ccc([N+](=O)[O-])s2)c(=O)[nH]c1=O	.	-41.2	-22.2	4.3	37.3*	-1.7
CCC(NCc1cccnc1)c1ccc(OC)c(OC)c1 (stereo unspecified)	.	.	.	0.8	.	-29.1
O=C(Nc1ccc(Oc2ccc(Cl)cc2)c(Cl)c1)c1cc(I)cc(I)c1O	-1.9	5.4	1.6	2.0	48.9*	11.1
Cc1ccccc1OC(C)C(=O)Nc1ccc(S(=O)(=O)N2CCCC2)cc1 (stereo unspecified)	-3.8	-20.1	-12.7	6.5	15.1	-19.7
C[C@@H]1CN([C@H](C)CO)C(=O)c2c(c3ccccc3n2C)-c2ccccc2CO[C@H]1CN(C)S(=O)(=O)c1cn(C)cn1	.	.	.	0.7	.	-1.4
O=C(Nc1ccc(Cl)cc1)Nc1cccc2nsnc12	-2.9	2.0	13.3	0.4	44.3*	21.0
O=C(Nc1ccncc1)Nc1cccc(Cl)c1Cl	-17.9	.	.	25.7	.	12.4
Cc1nc(SCc2nc3ccccc3[nH]2)c2oc3ccccc3c2n1	-1.5	-8.5	-33.0	12.5	79.4*	16.3
SMILES	GPR7 antagonist	OX1R antag-1	CHO parental Ca	TAAR1 agonist	OX1R antag-2	TAAR1 antag
O=C(COC(=O)c1cc(=O)[nH]c2ccc(Br)cc12)c1ccccc1	1.1	-37.8	-21.4	40.5*	18.3	26.5
O=C(Nc1ccc(-c2nc3ccc(NC(=O)c4cccs4)cc3[nH]2)cc1)c1cccs1	6.3	-7.5	8.9	5.1	29.5	60.6*
COc1ccccc1C(=O)Nc1ccc2c(c1)nc1n2CCSC1	-9.1	7.8	-12.3	2.9	53.6*	7.2
Cc1ccc2nc(C(C)(C)C)c(Cc3cccc(Cl)c3)n2c1	.	.	.	-1.5	.	-15.9
O=C(NCc1ccccc1)C(c1ccco1)N1CCN(CCN2CCOCC2)CC1 (stereo unspecified)	.	.	.	0.8	.	-12.8
O=C(COC(=O)c1cc(=O)c2ccccc2o1)Nc1ccc2ccccc2c1	-1.0	-5.3	-6.5	40.0*	12.6	-24.7
Cn1c(=O)ccc2ccccc21	.	.	.	0.1	.	7.7
Cc1ccc(NC(=O)c2oc3ccc(S(=O)(=O)N4CCOCC4)cc3c2C)c(C)c1	-8.3	-9.9	-2.1	10.5	23.0	36.5
CN(C)CCCNC(=S)NCC(c1ccc(Cl)cc1Cl)c1c[nH]c2ccccc12 (stereo unspecified)	75.3*	39.1*	43.2*	13.3	1.6	39.8
CCOC(=O)c1[nH]c(C)c(CN(C(C)=O)c2ccc(OCC)cc2)c1C	22.1*	-23.0	-13.3	4.6	8.7	4.6
Cc1c(N=C2N=C(NC(=O)NC(C)(C)C)c3ccccc32)c(=O)n(-c2ccccc2)n1C	6.1	-16.6	-8.0	7.4	24.6	16.5
CCCCS(=O)(=O)/C=C\C=C/S(=O)(=O)CCCC	40.3*	-30.3	2.0	.	13.5	.
COCCNC(=O)C1(C)CCCN(Cc2cc(-c3ccccc3)n(C)n2)C1 (stereo unspecified)	.	.	.	1.5	.	-18.1
CC(=O)N1Cc2cc(C(=O)NCC(F)(F)F)nc(-c3cccc(-c4cccnc4)c3)c2[C@@H]1CCO	.	.	.	13.2	.	-37.7
COCc1[nH]nc2c1C(c1ccc(Br)cc1)N(Cc1ccccc1)C2=O (stereo unspecified)	.	.	.	-2.4	.	-22.1
CCCCCCCCN1C(=O)[C@H](CC(=O)NCCCN2CCCC2=O)C[C@@]2(C(=O)OC)CCCCC=C12	.	.	.	3.9	.	13.2
Cn1c(NC(=O)c2cccc(Cn3cc(Cl)cn3)c2)nc2ccccc21	-8.9	-18.1	-16.4	16.3	2.8	31.2
CCCCn1c(CNC(=O)c2cccs2)nc2ccccc21	-13.9	-31.6	-3.8	1.3	11.8	-6.5
CCCn1c(SCC(=O)Nc2ccccc2-c2ccccc2)nnc1-c1ccoc1C	-2.0	-12.4	-9.0	0.9	58.9*	11.8
CNC(=O)c1nn(C)c(=O)[nH]c1=O	.	.	.	0.6	.	-6.9
COC(=O)C1=CN(c2cccc(OCc3ccccc3)c2)C(N)=C(C#N)C1c1ccc(-c2ccccc2)cc1 (stereo unspecified)	.	.	.	-0.4	.	0.3
CCc1c(-c2ccc(F)cc2F)ncn1CCc1ccccc1OC	.	.	.	14.9	.	0.6
COc1ccc(CCNC(=O)c2ccc3c(c2)S(=O)(=O)N=C2CCCCCN23)cc1OC	.	.	.	2.2	.	-15.7
CCOc1ccc(/C=N/NC(=O)c2ccccc2Cl)cc1CN1CC2CC(C1)c1cccc(=O)n1C2 (stereo unspecified)	.	-14.5	-30.1	-1.6	36.8*	7.7
